Assay results as given in ChEMBL document CHEMBL4680175, “Sulfonamide-based ring-fused analogues for CAN508 as novel carbonic anhydrase inhibitors endowed with antitumor activity: Design, synthesis, and in vitro biological evaluation” (Eur J Med Chem, 2020).
The source made the active and inactive calls. The calls are words filed in the database; no cut-off is given here.

Key:
MDA-MB-231 = test: Antitumor activity against human MDA-MB-231/ATCC cells assessed as cell growth inhibition at 10 uM incubated for 48 hrs by sulforhodamine B assay; assay type: functional; conditions: read-out: GI
How it was run: (§1)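 NCI Drug Evaluation Branch protocol: primary single-dose screen at 10 μM across a 57-line human cancer panel. Drug exposure is 48 h. Cell growth and viability are read by sulforhodamine B assay. Data are given as a mean graph of percent growth of treated cells and reported as percentage growth inhibition (GI%).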

SF-539 = test: Antitumor activity against human SF539 cells assessed as cell growth inhibition at 10 uM incubated for 48 hrs by sulforhodamine B assay; assay type: functional; conditions: read-out: GI; how it was run: as §1
CAKI-1 = test: Antitumor activity against human CAKI-1 cells assessed as cell growth inhibition at 10 uM incubated for 48 hrs by sulforhodamine B assay; assay type: functional; conditions: read-out: GI; how it was run: as §1
[1] = target: Cyclin-dependent kinase 2/cyclin E1 (Homo sapiens, UniProt P24941); test: Inhibition of CDK2/cyclin E (unknown origin) expressed in baculovirus infected Sf21 insect cells using histone H1 as substrate in presence of [gamma33P]ATP
HCT-116 = test: Antitumor activity against human HCT116 cells assessed as cell growth inhibition at 10 uM incubated for 48 hrs by sulforhodamine B assay; assay type: functional; conditions: read-out: GI; how it was run: as §1
CDK9/cyclin T1 = CDK9/cyclin T1 (Homo sapiens, UniProt P50750); test: Inhibition of human full-length N-terminal GST/His6-tagged CDK9 (1 to 372 residues)/His6-tagged Cyclin-T1 (1 to 726 residues) expressed in sf9 cells using (YSPTSPS)2KK peptide as substrate in presence of [gamma33P]ATP
SN12C = test: Antitumor activity against human SN12C cells assessed as cell growth inhibition at 10 uM incubated for 48 hrs by sulforhodamine B assay; assay type: functional; conditions: read-out: GI; how it was run: as §1
T47D = test: Antitumor activity against human T-47D cells assessed as cell growth inhibition at 10 uM incubated for 48 hrs by sulforhodamine B assay; assay type: functional; conditions: read-out: GI
How it was run: (§2)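 NCI one-dose screen: 57-cell-line panel exposed at 10 μM for 48 h, Drug Evaluation Branch protocol. Growth and viability read by sulforhodamine B; data given as percent growth inhibition from the mean-graph of percent growth of treated cells.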

MOLT-4 = test: Antitumor activity against human MOLT4 cells assessed as cell growth inhibition at 10 uM incubated for 48 hrs by sulforhodamine B assay; assay type: functional; conditions: read-out: GI; how it was run: as §1
Hs-578T = test: Antitumor activity against human HS 578T cells assessed as cell growth inhibition at 10 uM incubated for 48 hrs by sulforhodamine B assay; assay type: functional; conditions: read-out: GI; how it was run: as §1
NCI/ADR-RES = test: Antitumor activity against human NCI/ADR-RES cells assessed as cell growth inhibition at 10 uM incubated for 48 hrs by sulforhodamine B assay; assay type: functional, cell-based; how it was run: as §1
MDA-MB-468 = test: Antitumor activity against human MDA-MB-468 cells assessed as cell growth inhibition at 10 uM incubated for 48 hrs by sulforhodamine B assay; assay type: functional; conditions: read-out: GI; how it was run: as §1
DU-145 = test: Antitumor activity against human DU-145 cells assessed as cell growth inhibition at 10 uM incubated for 48 hrs by sulforhodamine B assay; assay type: functional; conditions: read-out: GI; how it was run: as §1
KM12 = test: Antitumor activity against human KM12 cells assessed as cell growth inhibition at 10 uM incubated for 48 hrs by sulforhodamine B assay; assay type: functional; conditions: read-out: GI; how it was run: as §1
PC-3 = test: Antitumor activity against human PC-3 cells assessed as cell growth inhibition at 10 uM incubated for 48 hrs by sulforhodamine B assay; assay type: functional; conditions: read-out: GI; how it was run: as §1
UO-31 = test: Antitumor activity against human UO-31 cells assessed as cell growth inhibition at 10 uM incubated for 48 hrs by sulforhodamine B assay; assay type: functional; conditions: read-out: GI; how it was run: as §2
SK-MEL-5 = test: Antitumor activity against human SK-MEL-5 cells assessed as cell growth inhibition at 10 uM incubated for 48 hrs by sulforhodamine B assay; assay type: functional; conditions: read-out: GI; how it was run: as §1
HOP-62 = test: Antitumor activity against human HOP62 cells assessed as cell growth inhibition at 10 uM incubated for 48 hrs by sulforhodamine B assay; assay type: functional; conditions: read-out: GI; how it was run: as §1
RPMI-8226 = test: Antitumor activity against human RPMI8226 cells assessed as cell growth inhibition at 10 uM incubated for 48 hrs by sulforhodamine B assay; assay type: functional; conditions: read-out: GI; how it was run: as §1
Carbonic anhydrase 2 = Carbonic anhydrase 2 (Homo sapiens, UniProt P00918); test: Inhibition of recombinant human carbonic anhydrase 2 preincubated with enzyme for 15 mins by phenol red dye based stopped flow CO2 hydrase assay
NCI-H460 = test: Antitumor activity against human NCI-H460 cells assessed as cell growth inhibition at 10 uM incubated for 48 hrs by sulforhodamine B assay; assay type: functional; conditions: read-out: GI; how it was run: as §1
Carbonic anhydrase 9 = Carbonic anhydrase 9 (Homo sapiens, UniProt Q16790); test: Inhibition of recombinant human carbonic anhydrase 9 preincubated with enzyme for 15 mins by phenol red dye based stopped flow CO2 hydrase assay
U-251 = test: Antitumor activity against human U251 cells assessed as cell growth inhibition at 10 uM incubated for 48 hrs by sulforhodamine B assay; assay type: functional; conditions: read-out: GI; how it was run: as §2
Carbonic anhydrase 1 = Carbonic anhydrase 1 (Homo sapiens, UniProt P00915); test: Inhibition of recombinant human carbonic anhydrase 1 preincubated with enzyme for 15 mins by phenol red dye based stopped flow CO2 hydrase assay
Carbonic anhydrase 12 = Carbonic anhydrase 12 (Homo sapiens, UniProt O43570); test: Inhibition of recombinant human carbonic anhydrase 12 preincubated with enzyme for 15 mins by phenol red dye based stopped flow CO2 hydrase assay
CCRF-CEM = test: Antitumor activity against human CCRF-CEM cells assessed as cell growth inhibition at 10 uM incubated for 48 hrs by sulforhodamine B assay; assay type: functional; conditions: read-out: GI; how it was run: as §1
K562 = test: Antitumor activity against human K562 cells assessed as cell growth inhibition at 10 uM incubated for 48 hrs by sulforhodamine B assay; assay type: functional; conditions: read-out: GI; how it was run: as §1
SF-268 = test: Antitumor activity against human SF268 cells assessed as cell growth inhibition at 10 uM incubated for 48 hrs by sulforhodamine B assay; assay type: functional; conditions: read-out: GI; how it was run: as §1
MCF7 = test: Antitumor activity against human MCF7 cells assessed as cell growth inhibition at 10 uM incubated for 48 hrs by sulforhodamine B assay; assay type: functional; conditions: read-out: GI; how it was run: as §1
NCI-H522 = test: Antitumor activity against human NCI-H522 cells assessed as cell growth inhibition at 10 uM incubated for 48 hrs by sulforhodamine B assay; assay type: functional; conditions: read-out: GI; how it was run: as §1
HOP-92 = test: Antitumor activity against human HOP92 cells assessed as cell growth inhibition at 10 uM incubated for 48 hrs by sulforhodamine B assay; assay type: functional; conditions: read-out: GI; how it was run: as §1
BT-549 = test: Antitumor activity against human BT-549 cells assessed as cell growth inhibition at 10 uM incubated for 48 hrs by sulforhodamine B assay; assay type: functional; conditions: read-out: GI; how it was run: as §1
OVCAR-3 = test: Antitumor activity against human OVCAR-3 cells assessed as cell growth inhibition at 10 uM incubated for 48 hrs by sulforhodamine B assay; assay type: functional; conditions: read-out: GI; how it was run: as §1
SK-MEL-2 = test: Antitumor activity against human SK-MEL-2 cells assessed as cell growth inhibition at 10 uM incubated for 48 hrs by sulforhodamine B assay; assay type: functional; conditions: read-out: GI; how it was run: as §1
LOX IMVI = test: Antitumor activity against human LOX IMVI cells assessed as cell growth inhibition at 10 uM incubated for 48 hrs by sulforhodamine B assay; assay type: functional; conditions: read-out: GI; how it was run: as §1
SNB-75 = test: Antitumor activity against human SNB-75 cells assessed as cell growth inhibition at 10 uM incubated for 48 hrs by sulforhodamine B assay; assay type: functional; conditions: read-out: GI; how it was run: as §2
Malme-3M = test: Antitumor activity against human MALME-3M cells assessed as cell growth inhibition at 10 uM incubated for 48 hrs by sulforhodamine B assay; assay type: functional; conditions: read-out: GI; how it was run: as §1

Chain of CDK9/cyclin T1 (O60563 whole entry, the tested form may be a part): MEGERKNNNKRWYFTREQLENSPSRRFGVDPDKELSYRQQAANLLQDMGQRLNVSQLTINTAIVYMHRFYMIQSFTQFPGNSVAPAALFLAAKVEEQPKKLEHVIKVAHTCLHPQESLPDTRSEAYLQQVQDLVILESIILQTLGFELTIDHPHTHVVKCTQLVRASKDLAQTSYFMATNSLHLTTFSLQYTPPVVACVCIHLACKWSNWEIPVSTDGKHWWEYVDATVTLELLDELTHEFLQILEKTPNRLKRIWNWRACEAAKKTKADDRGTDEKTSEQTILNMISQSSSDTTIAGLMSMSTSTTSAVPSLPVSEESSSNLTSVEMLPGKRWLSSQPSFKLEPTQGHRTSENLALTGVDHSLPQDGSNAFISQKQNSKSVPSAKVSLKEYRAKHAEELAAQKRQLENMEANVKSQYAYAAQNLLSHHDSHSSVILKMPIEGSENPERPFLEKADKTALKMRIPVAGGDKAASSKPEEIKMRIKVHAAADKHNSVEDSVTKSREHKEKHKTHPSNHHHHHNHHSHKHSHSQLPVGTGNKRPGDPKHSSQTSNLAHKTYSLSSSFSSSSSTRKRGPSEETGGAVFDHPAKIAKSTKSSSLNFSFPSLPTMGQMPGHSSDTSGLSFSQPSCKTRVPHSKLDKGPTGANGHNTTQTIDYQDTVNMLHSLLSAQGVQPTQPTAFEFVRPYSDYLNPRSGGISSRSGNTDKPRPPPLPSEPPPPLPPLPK
Chain of CDK9/cyclin T1 (P50750 whole entry, the tested form may be a part): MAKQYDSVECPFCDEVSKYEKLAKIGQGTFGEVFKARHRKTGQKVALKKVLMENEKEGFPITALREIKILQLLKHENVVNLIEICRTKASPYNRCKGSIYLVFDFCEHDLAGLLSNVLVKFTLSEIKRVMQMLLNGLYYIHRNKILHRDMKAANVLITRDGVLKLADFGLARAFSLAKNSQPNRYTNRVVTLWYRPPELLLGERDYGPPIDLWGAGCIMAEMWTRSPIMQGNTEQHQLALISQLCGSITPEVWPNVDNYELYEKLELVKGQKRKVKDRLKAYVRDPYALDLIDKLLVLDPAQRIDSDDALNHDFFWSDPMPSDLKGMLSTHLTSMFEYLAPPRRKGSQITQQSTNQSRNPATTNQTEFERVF
Chain of Carbonic anhydrase 12 (O43570 whole entry): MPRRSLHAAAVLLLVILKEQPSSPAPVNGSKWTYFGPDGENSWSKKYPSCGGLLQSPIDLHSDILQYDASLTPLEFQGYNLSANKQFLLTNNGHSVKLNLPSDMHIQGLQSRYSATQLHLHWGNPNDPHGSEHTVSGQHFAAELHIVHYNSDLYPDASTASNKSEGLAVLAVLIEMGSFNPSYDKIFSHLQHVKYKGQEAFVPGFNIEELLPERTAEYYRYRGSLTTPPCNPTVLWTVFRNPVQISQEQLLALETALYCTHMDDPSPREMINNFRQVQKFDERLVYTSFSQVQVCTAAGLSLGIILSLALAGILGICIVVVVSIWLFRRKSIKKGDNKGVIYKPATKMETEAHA
Chain of Carbonic anhydrase 1 (P00915 whole entry): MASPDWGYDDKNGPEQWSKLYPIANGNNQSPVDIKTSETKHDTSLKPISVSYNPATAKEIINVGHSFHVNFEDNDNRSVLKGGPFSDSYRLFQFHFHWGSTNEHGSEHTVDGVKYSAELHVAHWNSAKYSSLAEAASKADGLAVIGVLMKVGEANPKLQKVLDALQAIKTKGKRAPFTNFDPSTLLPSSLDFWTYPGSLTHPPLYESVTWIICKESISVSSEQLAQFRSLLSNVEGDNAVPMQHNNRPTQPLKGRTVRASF

| Compound | inhibition of growth at 10 µM (MDA-MB-231) [%] | inhibition of growth at 10 µM (SF-539) [%] | IC50 [1] [µM] | inhibition of growth at 10 µM (HCT-116) [%] | IC50 (CDK9/cyclin T1) [µM] | inhibition of growth at 10 µM (SN12C) [%] | inhibition of growth at 10 µM (T47D) [%] | inhibition of growth at 10 µM (MOLT-4) [%] | inhibition of growth at 10 µM (Hs-578T) [%] | Activity (NCI/ADR-RES) | inhibition of growth at 10 µM (MDA-MB-468) [%] | inhibition of growth at 10 µM (KM12) [%] | inhibition of growth at 10 µM (PC-3) [%] | inhibition of growth at 10 µM (UO-31) [%] | inhibition of growth at 10 µM (SK-MEL-5) [%] | inhibition of growth at 10 µM (HOP-62) [%] | inhibition of growth at 10 µM (RPMI-8226) [%] | Ki (Carbonic anhydrase 2) [nM] | Ki (Carbonic anhydrase 9) [nM] | inhibition of growth at 10 µM (U-251) [%] | further results |
| --- | --- | --- | --- | --- | --- | --- | --- | --- | --- | --- | --- | --- | --- | --- | --- | --- | --- | --- | --- | --- | --- |
| N#Cc1c(-c2ccc(Cl)cc2)nc2c(/N=N/c3ccc(S(N)(=O)=O)cc3)c(N)nn2c1N | 52 | 25 | > 12.5 | 34 | > 12.5 | 27 | 56 | 82 | 30 | inactive | 56 | 75 | 38 | 36 | 31 | 24 | 58 | 496 | 31.3 | 30 | inhibition of growth at 10 µM (CAKI-1): 26%; inhibition of growth at 10 µM (DU-145): 40%; inhibition of growth at 10 µM (NCI-H460): 21%; Ki (Carbonic anhydrase 1): 2250 nM; Ki (Carbonic anhydrase 12): 14.2 nM; inhibition of growth at 10 µM (CCRF-CEM): 65%; inhibition of growth at 10 µM (K562): 28%; inhibition of growth at 10 µM (SF-268): 23%; inhibition of growth at 10 µM (MCF7): 51%; inhibition of growth at 10 µM (NCI-H522): 29%; inhibition of growth at 10 µM (HOP-92): 29%; inhibition of growth at 10 µM (BT-549): 35%; inhibition of growth at 10 µM (OVCAR-3): 25%; inhibition of growth at 10 µM (SK-MEL-2): 24% |
| N#Cc1c(-c2ccc(F)cc2)nc2c(/N=N/c3ccc(S(N)(=O)=O)cc3)c(N)nn2c1N | 37 | 28 | > 12.5 | 24 | > 12.5 | 24 | 48 | 62 | 23 | inactive | 71 | 53 | 29 | 38 | 31 | 21 | 60 | 399 | 8.8 | 28 | inhibition of growth at 10 µM (LOX IMVI): 28%; inhibition of growth at 10 µM (SNB-75): 33%; inhibition of growth at 10 µM (Malme-3M): 20%; Ki (Carbonic anhydrase 1): 2440 nM; Ki (Carbonic anhydrase 12): 10.9 nM; inhibition of growth at 10 µM (CCRF-CEM): 51%; inhibition of growth at 10 µM (K562): 33%; inhibition of growth at 10 µM (MCF7): 59%; inhibition of growth at 10 µM (NCI-H522): 32%; inhibition of growth at 10 µM (HOP-92): 58%; inhibition of growth at 10 µM (OVCAR-3): 20%; inhibition of growth at 10 µM (SK-MEL-2): 25% |
| Cc1ccc(-c2cn3nc(N)c(/N=N/c4ccc(S(N)(=O)=O)cc4)c3[nH]2)cc1 | 42 | 56 | 20.3 | 62 | > 12.5 | 63 | 39 | 55 | 64 | inactive | 48 | 46 | 43 | 77 | 51 | 39 | 60 | 99.7 | 9.4 | 44 | inhibition of growth at 10 µM (CAKI-1): 86%; inhibition of growth at 10 µM (LOX IMVI): 70%; inhibition of growth at 10 µM (SNB-75): 66%; inhibition of growth at 10 µM (DU-145): 52%; inhibition of growth at 10 µM (Malme-3M): 63%; inhibition of growth at 10 µM (NCI-H460): 67%; Ki (Carbonic anhydrase 1): 1200 nM; Ki (Carbonic anhydrase 12): 27.7 nM; inhibition of growth at 10 µM (CCRF-CEM): 54%; inhibition of growth at 10 µM (K562): 48%; inhibition of growth at 10 µM (SF-268): 49%; inhibition of growth at 10 µM (NCI-H522): 57%; inhibition of growth at 10 µM (HOP-92): 35%; inhibition of growth at 10 µM (BT-549): 33%; inhibition of growth at 10 µM (OVCAR-3): 36%; inhibition of growth at 10 µM (SK-MEL-2): 57% |
